Calls of active or inactive are those of the source. No cut-off for these calls is given here. Square brackets hold non-standard residues; d marks the D form. Peptide text beside a SMILES is read from it. * marks the point of attachment. ξ: configuration not given here. X1 = CCCCCCCCCCCCCCCC(=O)OCC(C*)OC(=O)CCCCCCCCCCCCCCC; Palmitoyl = CCCCCCCCCCCCCCCC(=O)*; ξC = NC(CS)C(=O)O
How the values were obtained:
Homo sapiens [1] = species: Homo sapiens; test: Agonist activity at human TLR1/TLR2 Y323A mutant expressed in HEK293T cells coexpressing NF-kappaB-driven luciferase reporter at 100 nM after 6 hrs by luciferase reporter gene assay; type: cell-based
Method in brief: (§1)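 HEK293T cells stably carrying an NF-κB-driven luciferase reporter, in DMEM, were plated 18 h before transfection. They were co-transfected by lipofection with WT or point-mutant human TLR(2–1) and TLR(1–2) ectodomain/TIR-swap chimeras, and expression was checked by immunoblot. After 24 h, cells were stimulated for 6 h with 100 nM agonist or 20 or 50 ng/mL Pam3CSK4, then lysed for a luciferase read-out.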

Homo sapiens [2] = species: Homo sapiens; test: Agonist activity at human TLR2/TLR1 F312A mutant expressed in HEK293T cells coexpressing NF-kappaB-driven luciferase reporter at 100 nM after 6 hrs by luciferase reporter gene assay; type: cell-based; method in brief: as §1
Homo sapiens [3] = species: Homo sapiens; test: Agonist activity at human TLR1/TLR2 V348A mutant expressed in HEK293T cells coexpressing NF-kappaB-driven luciferase reporter at 100 nM after 6 hrs by luciferase reporter gene assay; type: cell-based; method in brief: as §1
Homo sapiens [4] = species: Homo sapiens; test: Agonist activity at human TLR1/TLR2 L350A mutant expressed in HEK293T cells coexpressing NF-kappaB-driven luciferase reporter at 100 nM after 6 hrs by luciferase reporter gene assay; type: cell-based; method in brief: as §1
Homo sapiens [5] = species: Homo sapiens; test: Agonist activity at human TLR1/TLR2 L328A mutant expressed in HEK293T cells coexpressing NF-kappaB-driven luciferase reporter at 100 nM after 6 hrs by luciferase reporter gene assay; type: cell-based; method in brief: as §1
Homo sapiens [6] = species: Homo sapiens; test: Agonist activity at human TLR2/TLR1 V339A mutant expressed in HEK293T cells coexpressing NF-kappaB-driven luciferase reporter at 100 nM after 6 hrs by luciferase reporter gene assay; type: cell-based; method in brief: as §1
Homo sapiens [7] = species: Homo sapiens; test: Agonist activity at human TLR1/TLR2 Y325A mutant expressed in HEK293T cells coexpressing NF-kappaB-driven luciferase reporter at 100 nM after 6 hrs by luciferase reporter gene assay; type: cell-based; method in brief: as §1
Homo sapiens [8] = species: Homo sapiens; test: Agonist activity at human TLR2/TLR1 F314A mutant expressed in HEK293T cells coexpressing NF-kappaB-driven luciferase reporter at 100 nM after 6 hrs by luciferase reporter gene assay; type: cell-based; method in brief: as §1
Homo sapiens [9] = species: Homo sapiens; test: Agonist activity at human TLR1/TLR2 Y376 mutant expressed in HEK293T cells coexpressing NF-kappaB-driven luciferase reporter at 100 nM after 6 hrs by luciferase reporter gene assay; type: cell-based; method in brief: as §1
Homo sapiens [10] = species: Homo sapiens; test: Agonist activity at human TLR2/TLR1 W258A mutant expressed in HEK293T cells coexpressing NF-kappaB-driven luciferase reporter at 100 nM after 6 hrs by luciferase reporter gene assay; type: cell-based; method in brief: as §1
Homo sapiens [11] = species: Homo sapiens; test: Agonist activity at human TLR2/TLR1 Y320A mutant expressed in HEK293T cells coexpressing NF-kappaB-driven luciferase reporter at 100 nM after 6 hrs by luciferase reporter gene assay; type: cell-based; method in brief: as §1
Homo sapiens [12] = species: Homo sapiens; test: Agonist activity at human TLR2/TLR1 H340A mutant expressed in HEK293T cells coexpressing NF-kappaB-driven luciferase reporter at 100 nM after 6 hrs by luciferase reporter gene assay; type: cell-based; method in brief: as §1
Homo sapiens [13] = species: Homo sapiens; test: Agonist activity at human TLR2/TLR1 I319A mutant expressed in HEK293T cells coexpressing NF-kappaB-driven luciferase reporter at 100 nM after 6 hrs by luciferase reporter gene assay; type: cell-based; method in brief: as §1
Homo sapiens [14] = species: Homo sapiens; test: Agonist activity at human TLR1/TLR2 D327A mutant expressed in HEK293T cells coexpressing NF-kappaB-driven luciferase reporter at 100 nM after 6 hrs by luciferase reporter gene assay; type: cell-based; method in brief: as §1
[15] = biological target: T1, Toll-like receptor 1 (Homo sapiens) (UniProt Q15399); test: Induction of human TLR1 homodimerization expressed in insect Hi5 cells by size exclusion chromatography
T1 sequence (whole entry): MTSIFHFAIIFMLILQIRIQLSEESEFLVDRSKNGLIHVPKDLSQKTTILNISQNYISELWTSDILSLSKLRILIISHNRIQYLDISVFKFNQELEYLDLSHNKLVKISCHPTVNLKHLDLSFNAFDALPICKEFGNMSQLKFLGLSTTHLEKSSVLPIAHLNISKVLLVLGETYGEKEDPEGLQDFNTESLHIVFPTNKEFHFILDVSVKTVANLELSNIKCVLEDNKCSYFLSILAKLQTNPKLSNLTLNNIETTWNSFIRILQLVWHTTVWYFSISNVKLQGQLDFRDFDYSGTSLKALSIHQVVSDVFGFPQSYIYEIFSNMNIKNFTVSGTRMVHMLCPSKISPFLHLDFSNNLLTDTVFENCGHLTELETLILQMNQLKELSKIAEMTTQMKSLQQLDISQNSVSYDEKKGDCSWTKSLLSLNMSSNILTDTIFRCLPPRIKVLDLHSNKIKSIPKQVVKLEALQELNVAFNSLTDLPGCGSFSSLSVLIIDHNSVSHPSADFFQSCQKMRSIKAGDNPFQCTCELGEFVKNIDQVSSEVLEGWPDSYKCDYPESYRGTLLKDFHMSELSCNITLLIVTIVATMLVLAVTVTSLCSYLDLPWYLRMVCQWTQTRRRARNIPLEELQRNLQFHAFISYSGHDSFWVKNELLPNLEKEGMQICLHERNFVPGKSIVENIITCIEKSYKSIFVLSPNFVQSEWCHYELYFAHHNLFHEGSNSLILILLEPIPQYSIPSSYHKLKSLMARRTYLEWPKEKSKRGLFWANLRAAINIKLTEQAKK
Method in brief: (§2)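 Human TLR1 and TLR2 ectodomains were made in Hi5 insect cells, partially deglycosylated, and had the protein A tag cleaved by thrombin before purification. Protein at 1 μM (each alone, or both together) was incubated with 30 μM ligand in 25 mM HEPES pH 8.0, 150 mM NaCl, 10% DMSO for 4 h at room temperature. Dimer formation was then analysed by analytical gel filtration on Superdex 200.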

Homo sapiens [16] = species: Homo sapiens; test: Agonist activity at human TLR1/TLR2 Y332A mutant expressed in HEK293T cells coexpressing NF-kappaB-driven luciferase reporter at 100 nM after 6 hrs by luciferase reporter gene assay; type: cell-based; method in brief: as §1
Homo sapiens [17] = species: Homo sapiens; test: Agonist activity at human TLR1/TLR2 F349A mutant expressed in HEK293T cells coexpressing NF-kappaB-driven luciferase reporter at 100 nM after 6 hrs by luciferase reporter gene assay; type: cell-based; method in brief: as §1
[18] = biological target: T2, Toll-like receptor 1/2 (Homo sapiens) (UniProt O60603+Q15399); test: Antagonist activity at TLR2/TLR1 in human THP1 cells assessed as reduction in diprovoci-induced TNF production at 5 uM pre-incubated for 1 hr before diprovocim stimulation for 4 hrs by ELISA method; type: cell-based
[19] = biological target: T2, Toll-like receptor 1/2 (Homo sapiens); test: Antagonist activity at TLR2/TLR1 in human THP1 cells assessed as reduction in diprovoci-induced TNF production at 50 uM pre-incubated for 1 hr before diprovocim stimulation for 4 hrs by ELISA method; type: cell-based
Homo sapiens [20] = species: Homo sapiens; test: Agonist activity at human TLR2/TLR1 V339A mutant expressed in HEK293T cells coexpressing NF-kappaB-driven luciferase reporter at 50 ng/ml after 6 hrs by luciferase reporter gene assay; type: cell-based; method in brief: as §1
Homo sapiens [21] = species: Homo sapiens; test: Agonist activity at human TLR2/TLR1 W258A mutant expressed in HEK293T cells coexpressing NF-kappaB-driven luciferase reporter at 50 ng/ml after 6 hrs by luciferase reporter gene assay; type: cell-based; method in brief: as §1
Homo sapiens [22] = species: Homo sapiens; test: Agonist activity at human TLR1/TLR2 Y332A mutant expressed in HEK293T cells coexpressing NF-kappaB-driven luciferase reporter at 20 ng/ml after 6 hrs by luciferase reporter gene assay; type: cell-based; method in brief: as §1
Homo sapiens [23] = species: Homo sapiens; test: Agonist activity at human TLR1/TLR2 Y325A mutant expressed in HEK293T cells coexpressing NF-kappaB-driven luciferase reporter at 20 ng/ml after 6 hrs by luciferase reporter gene assay; type: cell-based; method in brief: as §1
Homo sapiens [24] = species: Homo sapiens; test: Agonist activity at human TLR2/TLR1 I319A mutant expressed in HEK293T cells coexpressing NF-kappaB-driven luciferase reporter at 50 ng/ml after 6 hrs by luciferase reporter gene assay; type: cell-based; method in brief: as §1
Homo sapiens [25] = species: Homo sapiens; test: Agonist activity at human TLR2/TLR1 Y320A mutant expressed in HEK293T cells coexpressing NF-kappaB-driven luciferase reporter at 50 ng/ml after 6 hrs by luciferase reporter gene assay; type: cell-based; method in brief: as §1
Homo sapiens [26] = species: Homo sapiens; test: Agonist activity at human TLR1/TLR2 V348A mutant expressed in HEK293T cells coexpressing NF-kappaB-driven luciferase reporter at 20 ng/ml after 6 hrs by luciferase reporter gene assay; type: cell-based; method in brief: as §1
Homo sapiens [27] = species: Homo sapiens; test: Agonist activity at human TLR1/TLR2 L350A mutant expressed in HEK293T cells coexpressing NF-kappaB-driven luciferase reporter at 20 ng/ml after 6 hrs by luciferase reporter gene assay; type: cell-based; method in brief: as §1
Homo sapiens [28] = species: Homo sapiens; test: Agonist activity at human TLR1/TLR2 D327A mutant expressed in HEK293T cells coexpressing NF-kappaB-driven luciferase reporter at 20 ng/ml after 6 hrs by luciferase reporter gene assay; type: cell-based; method in brief: as §1
Homo sapiens [29] = species: Homo sapiens; test: Agonist activity at human TLR1/TLR2 F349A mutant expressed in HEK293T cells coexpressing NF-kappaB-driven luciferase reporter at 20 ng/ml after 6 hrs by luciferase reporter gene assay; type: cell-based; method in brief: as §1
[30] = biological target: Toll-like receptor 2 (Homo sapiens) (UniProt O60603); test: Induction of human TLR2 homodimerization expressed in insect Hi5 cells by size exclusion chromatography; method in brief: as §2
Sequence of Toll-like receptor 2 (Homo sapiens) (O60603 whole entry): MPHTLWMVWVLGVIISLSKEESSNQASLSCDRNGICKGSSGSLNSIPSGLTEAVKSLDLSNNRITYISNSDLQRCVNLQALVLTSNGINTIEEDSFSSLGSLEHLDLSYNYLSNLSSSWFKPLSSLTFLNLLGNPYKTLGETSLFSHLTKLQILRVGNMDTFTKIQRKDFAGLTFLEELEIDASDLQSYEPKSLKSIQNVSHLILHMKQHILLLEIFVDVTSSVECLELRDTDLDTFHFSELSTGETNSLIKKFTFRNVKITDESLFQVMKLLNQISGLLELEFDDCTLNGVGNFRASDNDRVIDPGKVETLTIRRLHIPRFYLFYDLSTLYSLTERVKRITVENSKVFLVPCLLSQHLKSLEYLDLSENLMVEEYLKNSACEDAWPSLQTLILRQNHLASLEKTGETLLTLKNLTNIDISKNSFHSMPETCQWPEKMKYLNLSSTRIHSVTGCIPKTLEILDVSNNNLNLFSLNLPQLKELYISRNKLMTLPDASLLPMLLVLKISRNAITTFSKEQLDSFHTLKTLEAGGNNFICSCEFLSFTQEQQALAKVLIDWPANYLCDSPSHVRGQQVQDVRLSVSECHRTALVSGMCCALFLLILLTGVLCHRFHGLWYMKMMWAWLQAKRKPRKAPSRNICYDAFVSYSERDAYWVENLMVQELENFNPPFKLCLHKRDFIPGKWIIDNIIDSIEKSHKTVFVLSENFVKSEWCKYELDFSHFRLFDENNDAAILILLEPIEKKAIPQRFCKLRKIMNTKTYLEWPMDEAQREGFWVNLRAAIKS

Homo sapiens [31] = species: Homo sapiens; test: Agonist activity at human TLR1/TLR2 Y376 mutant expressed in HEK293T cells coexpressing NF-kappaB-driven luciferase reporter at 20 ng/ml after 6 hrs by luciferase reporter gene assay; type: cell-based; method in brief: as §1
[32] = biological target: T2, Toll-like receptor 1/2 (Homo sapiens); test: Induction of human TLR2/TLR1 heterodimerization expressed in insect Hi5 cells by size exclusion chromatography; method in brief: as §2
Homo sapiens [33] = species: Homo sapiens; test: Agonist activity at human TLR2/TLR1 F314A mutant expressed in HEK293T cells coexpressing NF-kappaB-driven luciferase reporter at 50 ng/ml after 6 hrs by luciferase reporter gene assay; type: cell-based; method in brief: as §1
Homo sapiens [34] = species: Homo sapiens; test: Agonist activity at human TLR2/TLR1 F312A mutant expressed in HEK293T cells coexpressing NF-kappaB-driven luciferase reporter at 50 ng/ml after 6 hrs by luciferase reporter gene assay; type: cell-based; method in brief: as §1
Homo sapiens [35] = species: Homo sapiens; test: Agonist activity at human TLR1/TLR2 L328A mutant expressed in HEK293T cells coexpressing NF-kappaB-driven luciferase reporter at 20 ng/ml after 6 hrs by luciferase reporter gene assay; type: cell-based; method in brief: as §1
Homo sapiens [36] = species: Homo sapiens; test: Agonist activity at human TLR1/TLR2 Y323A mutant expressed in HEK293T cells coexpressing NF-kappaB-driven luciferase reporter at 20 ng/ml after 6 hrs by luciferase reporter gene assay; type: cell-based; method in brief: as §1
Homo sapiens [37] = species: Homo sapiens; test: Agonist activity at human TLR2/TLR1 H340A mutant expressed in HEK293T cells coexpressing NF-kappaB-driven luciferase reporter at 50 ng/ml after 6 hrs by luciferase reporter gene assay; type: cell-based; method in brief: as §1

Structure (SMILES): O=C(N[C@H]1C[C@@H]1c1ccccc1)[C@@H]1CN(C(=O)c2ccc(C(=O)N3C[C@@H](C(=O)N[C@H]4C[C@@H]4c4ccccc4)[C@H](C(=O)N[C@H]4C[C@@H]4c4ccccc4)C3)cc2)C[C@H]1C(=O)N[C@H]1C[C@@H]1c1ccccc1
- Activity (Homo sapiens [1]): inactive
- Activity (Homo sapiens [2]): Active
- Activity (Homo sapiens [3]): inactive
- Activity (Homo sapiens [4]): Active
- Activity (Homo sapiens [5]): Active
- Activity (Homo sapiens [6]): inactive
- Activity (Homo sapiens [7]): inactive
- Activity (Homo sapiens [8]): Active
- Activity (Homo sapiens [9]): Active
- Activity (Homo sapiens [10]): inactive
- Activity (Homo sapiens [11]): inactive
- Activity (Homo sapiens [12]): inactive
- Activity (Homo sapiens [13]): inactive
- Activity (Homo sapiens [14]): Active
- Activity [15]: inactive
- Activity (Homo sapiens [16]): Active
- Activity (Homo sapiens [17]): inactive

Structure (SMILES): O=C(N[C@H]1C[C@@H]1c1ccccc1)[C@@H]1CN(C(=O)c2ccccc2)C[C@H]1C(=O)N[C@H]1C[C@@H]1c1ccccc1
- inhibition [18]: Active
- inhibition [19]: Active

Structure (SMILES): CCCCCCCCCCCCCCCC(=O)NC(CSCC(COC(=O)CCCCCCCCCCCCCCC)OC(=O)CCCCCCCCCCCCCCC)C(=O)N[C@@H](CO)C(=O)N[C@@H](CCCCN)C(=O)N[C@@H](CCCCN)C(=O)N[C@@H](CCCCN)C(=O)N[C@@H](CCCCN)C(=O)O (stereo partly drawn) (Palmitoyl-[ξC](X1)SKKKK-OH)
- Activity (Homo sapiens [20]): inactive
- Activity (Homo sapiens [21]): inactive
- Activity (Homo sapiens [22]): inactive
- Activity (Homo sapiens [23]): inactive
- Activity (Homo sapiens [24]): inactive
- Activity (Homo sapiens [25]): inactive
- Activity (Homo sapiens [26]): inactive
- Activity (Homo sapiens [27]): inactive
- Activity (Homo sapiens [28]): inactive
- Activity (Homo sapiens [29]): inactive
- Activity [30]: inactive
- Activity (Homo sapiens [31]): inactive
- Activity [32]: Active
- Activity (Homo sapiens [33]): inactive
- Activity (Homo sapiens [34]): inactive
- Activity (Homo sapiens [35]): inactive
- Activity (Homo sapiens [36]): inactive
- Activity [15]: inactive
- Activity (Homo sapiens [37]): inactive

Source: ChEMBL document CHEMBL4392821
